Reference: ChEMBL document CHEMBL4334458, “Design, synthesis and antibacterial evaluation of novel 15-membered 11a-azahomoclarithromycin derivatives with the 1, 2, 3-triazole side chain” (Eur J Med Chem, 2019)
In brackets after ≈: the same amount, converted by molar mass. Activity calls are given as the source filed them. The rule behind the calls is not given here.

Columns and labels:
Staphylococcus aureus [1] = assay: Antibacterial activity against penicillin-resistant Staphylococcus aureus ATCC 31007 incubated for 24 hrs by broth dilution method; assay type: functional; conditions: ATCC 31007, 24 h
Bacillus subtilis = assay: Antibacterial activity against penicillin-susceptible Bacillus subtilis ATCC 9372 incubated for 24 hrs by broth dilution method; assay type: functional; conditions: ATCC 9372, 24 h
Procedure, shortened: (§1)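 CLSI broth microdilution in cation-adjusted Mueller-Hinton broth. Twofold dilutions spanned 0.25–128 or 0.5–256 µg/mL, with CAM and AZM as controls. Log-phase bacteria were added and incubated 24 h at 37 °C. MIC was read by turbidity as the concentration of the last clear well.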

Streptococcus pneumoniae [2] = assay: Bactericidal activity against erythromycin-resistant Streptococcus pneumoniae AB11 expressing the ermB and mefA incubated for 24 hrs followed by re-plating on tryptic soy agar plates for 24 hrs by broth microdilution assay; assay type: functional
Procedure, shortened: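 Follows the 24 h, 37 °C CAMH broth microdilution MIC plate; contents of clear wells plated onto tryptic soy agar and incubated 24 h at 37 °C; MBC taken as the lowest concentration giving no colonies.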

Escherichia coli = assay: Antibacterial activity against penicillin-susceptible Escherichia coli ATCC 25922 incubated for 24 hrs by broth dilution method; assay type: functional; conditions: ATCC 25922, 24 h; procedure, shortened: as §1
Streptococcus pneumoniae [3] = assay: Ratio of MBC to MIC for erythromycin-resistant Streptococcus pneumoniae AB11 expressing the ermB and mefA; assay type: functional
Streptococcus pneumoniae [4] = assay: Antibacterial activity against erythromycin-resistant Streptococcus pneumoniae AB11 expressing the ermB and mefA incubated for 24 hrs by broth dilution method; assay type: functional
Pseudomonas aeruginosa = assay: Antibacterial activity against penicillin-susceptible Pseudomonas aeruginosa ATCC 27853 incubated for 24 hrs by broth dilution method; assay type: functional; conditions: ATCC 27853, 24 h; procedure, shortened: as §1
Streptococcus pyogenes [5] = assay: Antibacterial activity against erythromycin-susceptible Streptococcus pyogenes 1 clinical isolate incubated for 24 hrs by broth dilution method; assay type: functional; procedure, shortened: as §1
Streptococcus pneumoniae [6] = assay: Antibacterial activity against erythromycin-resistant Streptococcus pneumoniae B1 expressing the ermB incubated for 24 hrs by broth dilution method; assay type: functional
Streptococcus pneumoniae [7] = assay: Bacteriostatic activity against erythromycin-resistant Streptococcus pneumoniae AB11 expressing the ermB and mefA by time-kill curve assay; assay type: functional, organism-based
Streptococcus pneumoniae [8] = assay: Bacteriostatic activity against erythromycin-resistant Streptococcus pneumoniae AB11 expressing the ermB and mefA at 1 to 4 times MIC incubated for 9 to 24 hrs by time-kill curve assay; assay type: functional, organism-based
Staphylococcus aureus [9] = assay: Antibacterial activity against methicillin-resistant Staphylococcus aureus ATCC 43300 incubated for 24 hrs by broth dilution method; assay type: functional; conditions: ATCC 43300, 24 h
Streptococcus pyogenes [10] = assay: Antibacterial activity against erythromycin-resistant Streptococcus pyogenes 2 clinical isolate incubated for 24 hrs by broth dilution method; assay type: functional
Streptococcus pneumoniae [11] = assay: Bactericidal activity against erythromycin-resistant Streptococcus pneumoniae AB11 expressing the ermB and mefA at 1 to 4 times MIC incubated for up to 9 hrs by time-kill curve assay; assay type: functional, organism-based
Staphylococcus aureus [12] = assay: Antibacterial activity against erythromycin-susceptible Staphylococcus aureus ATCC 25923 incubated for 24 hrs by broth dilution method; assay type: functional; conditions: ATCC 25923, 24 h; procedure, shortened: as §1
Staphylococcus aureus [13] = assay: Bactericidal activity against erythromycin-susceptible Staphylococcus aureus ATCC 25923 incubated for 24 hrs followed by re-plating on tryptic soy agar plates for 24 hrs by broth microdilution assay; assay type: functional; conditions: ATCC 25923, 24 h
Procedure, shortened: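 Built on the broth microdilution MIC set-up (CAMH, 24 h, 37 °C). After 24 h, contents of clear wells were plated on tryptic soy agar and incubated 24 h at 37 °C. MBC was taken as the lowest concentration giving no colonies.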

[14] = Cytotoxicity against human MCF7 cells assessed as viable cells at 64 to 128 ug/ml incubated for 24 hrs by MTT assay relative to control; assay type: cell-based; conditions: read-out: Activity
Procedure, shortened: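 MCF-7 cells were seeded at 10^4 cells/well and allowed to settle overnight. Compound was added for 24 h, with CAM as control and DMSO as vehicle control. MTT (5 mg/mL stock) was then added for 4 h at 37 °C, formazan dissolved in DMSO for 10 min, and absorbance read at 570 nm. Read-out was percent viable cells.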

Staphylococcus aureus [15] = assay: Ratio of MBC to MIC for erythromycin-susceptible Staphylococcus aureus ATCC 25923; assay type: functional
Streptococcus pyogenes [16] = assay: Ratio of MIC for CAM to MIC for test compound for antibacterial activity against erythromycin-resistant Streptococcus pyogenes 2 clinical isolate incubated for 24 hrs by broth dilution method; assay type: functional
Procedure, shortened: (§2)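 Ratio of clarithromycin MIC to compound MIC. Both MICs come from CLSI broth microdilution in cation-adjusted Mueller-Hinton broth with 2-fold dilutions, log-phase inoculum and 24 h at 37 °C, read by turbidity as the last clear well.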

Staphylococcus aureus [17] = assay: Ratio of MIC for CAM to MIC for test compound for antibacterial activity against penicillin-resistant Staphylococcus aureus ATCC 31007 incubated for 24 hrs by broth dilution method; assay type: functional; procedure, shortened: as §2
Staphylococcus aureus [18] = assay: Ratio of MIC for CAM to MIC for test compound for antibacterial activity against methicillin-resistant Staphylococcus aureus ATCC 43300 incubated for 24 hrs by broth dilution method; assay type: functional; procedure, shortened: as §2
Streptococcus pneumoniae [19] = assay: Ratio of MIC for CAM to MIC for test compound for antibacterial activity against erythromycin-resistant Streptococcus pneumoniae AB11 expressing the ermB and mefA incubated for 24 hrs by broth dilution method; assay type: functional; procedure, shortened: as §2
Streptococcus pneumoniae [20] = assay: Ratio of MIC for CAM to MIC for test compound for antibacterial activity against erythromycin-resistant Streptococcus pneumoniae B1 expressing the ermB incubated for 24 hrs by broth dilution method; assay type: functional; procedure, shortened: as §2

With `CCCCc1ccc(-c2cn(C[C@@H]3CN(C)C[C@@H](C)[C@@H](O)[C@H](C)C[C@@](C)(OC)[C@H](O[C@@H]4O[C@H](C)C[C@H](N(C)C)[C@H]4O)[C@@H](C)[C@H](O[C@H]4C[C@@](C)(OC)[C@@H](O)[C@H](C)O4)[C@@H](C)C(=O)O3)nn2)cc1` the MIC (Staphylococcus aureus [1]) was 8 µg/mL (≈ 8.71 µM), the MIC (Bacillus subtilis) was 32 µg/mL (≈ 34.8 µM) and the MBC (Streptococcus pneumoniae [2]) was 64 µg/mL (≈ 69.7 µM). The MIC (Escherichia coli) was greater than 128 µg/mL, the Ratio (Streptococcus pneumoniae [3]) was 8 and the MIC (Streptococcus pneumoniae [4]) was 8 µg/mL (≈ 8.71 µM). For the same compound, the MIC (Pseudomonas aeruginosa) was greater than 128 µg/mL, the MIC (Streptococcus pyogenes [5]) was 8 µg/mL (≈ 8.71 µM) and the MIC (Streptococcus pneumoniae [6]) was 64 µg/mL (≈ 69.7 µM). The Activity (Streptococcus pneumoniae [7]) was “Dose-dependent effect”, the Activity (Streptococcus pneumoniae [8]) was “Active” and the MIC (Staphylococcus aureus [9]) was 8 µg/mL (≈ 8.71 µM). For the same compound, the MIC (Streptococcus pyogenes [10]) was 8 µg/mL (≈ 8.71 µM), the Activity (Streptococcus pneumoniae [11]) was “Active” and the MIC (Staphylococcus aureus [12]) was 8 µg/mL (≈ 8.71 µM).
With `COc1cccc(-n2cc(COC[C@H]3CN(C)C[C@@H](C)[C@@H](O)[C@H](C)C[C@@](C)(OC)[C@H](O[C@@H]4O[C@H](C)C[C@H](N(C)C)[C@H]4O)[C@@H](C)[C@H](O[C@H]4C[C@@](C)(OC)[C@@H](O)[C@H](C)O4)[C@@H](C)C(=O)O3)nn2)c1` the MIC (Staphylococcus aureus [1]) was greater than 256 µg/mL, the MBC (Staphylococcus aureus [13]) was greater than 128 µg/mL and the MIC (Bacillus subtilis) was no more than 0.25 µg/mL. The MIC (Escherichia coli) was 64 µg/mL (≈ 69.4 µM), the viability at 24 h [14] was 60% and the MIC (Streptococcus pneumoniae [4]) was 128 µg/mL (≈ 139 µM). For the same compound, the MIC (Pseudomonas aeruginosa) was 32 µg/mL (≈ 34.7 µM), the MIC (Streptococcus pyogenes [5]) was 0.5 µg/mL (≈ 0.542 µM) and the MIC (Streptococcus pneumoniae [6]) was greater than 256 µg/mL. It also gave a Ratio (Staphylococcus aureus [15]) greater than 512, an MIC (Staphylococcus aureus [9]) greater than 256 µg/mL and an MIC (Streptococcus pyogenes [10]) of 128 µg/mL (≈ 139 µM). The MIC (Staphylococcus aureus [12]) was no more than 0.25 µg/mL.
`CCCc1ccc(-n2cc(COC[C@@H]3CN(C)C[C@@H](C)[C@@H](O)[C@H](C)C[C@@](C)(OC)[C@H](O[C@@H]4O[C@H](C)C[C@H](N(C)C)[C@H]4O)[C@@H](C)[C@H](O[C@H]4C[C@@](C)(OC)[C@@H](O)[C@H](C)O4)[C@@H](C)C(=O)O3)nn2)cc1` showed an MIC (Staphylococcus aureus [1]) of 32 µg/mL (≈ 34.3 µM), an MIC (Bacillus subtilis) of 1 µg/mL (≈ 1.07 µM) and an MBC (Streptococcus pneumoniae [2]) of 64 µg/mL (≈ 68.5 µM). The MIC (Escherichia coli) was 64 µg/mL (≈ 68.5 µM), the Ratio (Streptococcus pyogenes [16]) was 8 - 16 and the Ratio (Streptococcus pneumoniae [3]) was 8. The MIC (Streptococcus pneumoniae [4]) was 8 µg/mL (≈ 8.56 µM), the Ratio (Staphylococcus aureus [17]) was 8 - 16 and the MIC (Pseudomonas aeruginosa) was greater than 128 µg/mL. For the same compound, the MIC (Streptococcus pyogenes [5]) was 4 µg/mL (≈ 4.28 µM), the MIC (Streptococcus pneumoniae [6]) was 16 µg/mL (≈ 17.1 µM) and the Ratio (Staphylococcus aureus [18]) was 8 - 16. The MIC (Staphylococcus aureus [9]) was 16 µg/mL (≈ 17.1 µM), the MIC (Streptococcus pyogenes [10]) was 32 µg/mL (≈ 34.3 µM) and the Ratio (Streptococcus pneumoniae [19]) was 8 - 16. For the same compound, the MIC (Staphylococcus aureus [12]) was 4 µg/mL (≈ 4.28 µM) and the Ratio (Streptococcus pneumoniae [20]) was 8 - 16.
`CCCCc1ccc(-c2cn(C[C@H]3COC(=O)[C@H](C)[C@@H](O[C@H]4C[C@@](C)(OC)[C@@H](O)[C@H](C)O4)[C@H](C)[C@@H](O[C@@H]4O[C@H](C)C[C@H](N(C)C)[C@H]4O)[C@](C)(OC)C[C@@H](C)[C@H](O)[C@H](C)CN3C)nn2)cc1` showed an MIC (Staphylococcus aureus [1]) of 16 µg/mL (≈ 17.4 µM), an MIC (Bacillus subtilis) of 8 µg/mL (≈ 8.71 µM) and an MIC (Escherichia coli) greater than 128 µg/mL. For the same compound, the Ratio (Streptococcus pyogenes [16]) was 8 - 16, the MIC (Streptococcus pneumoniae [4]) was 16 µg/mL (≈ 17.4 µM) and the Ratio (Staphylococcus aureus [17]) was 8 - 16. The MIC (Pseudomonas aeruginosa) was greater than 128 µg/mL, the MIC (Streptococcus pyogenes [5]) was 4 µg/mL (≈ 4.36 µM) and the MIC (Streptococcus pneumoniae [6]) was greater than 256 µg/mL. For the same compound, the MIC (Staphylococcus aureus [9]) was greater than 256 µg/mL, the MIC (Streptococcus pyogenes [10]) was 16 µg/mL (≈ 17.4 µM) and the Ratio (Streptococcus pneumoniae [19]) was 8 - 16. For the same compound, the MIC (Staphylococcus aureus [12]) was 16 µg/mL (≈ 17.4 µM).
For `CC[C@H]1OC(=O)[C@H](C)[C@@H](O[C@H]2C[C@@](C)(OC)[C@@H](O)[C@H](C)O2)[C@H](C)[C@@H](O[C@@H]2O[C@H](C)C[C@H](N(C)C)[C@H]2O)[C@](C)(OC)C[C@@H](C)C(=O)[C@H](C)[C@@H](O)[C@]1(C)O` [CLARITHROMYCIN], the MIC (Staphylococcus aureus [1]) was greater than 256 µg/mL, the MBC (Staphylococcus aureus [13]) was 128 µg/mL (≈ 171 µM) and the MIC (Bacillus subtilis) was no more than 0.25 µg/mL. For the same compound, the MBC (Streptococcus pneumoniae [2]) was 128 µg/mL (≈ 171 µM), the MIC (Escherichia coli) was 128 µg/mL (≈ 171 µM) and the Ratio (Streptococcus pneumoniae [3]) was 1. The MIC (Streptococcus pneumoniae [4]) was 128 µg/mL (≈ 171 µM), the MIC (Pseudomonas aeruginosa) was 32 µg/mL (≈ 42.8 µM) and the MIC (Streptococcus pyogenes [5]) was no more than 0.03 µg/mL. It also gave an MIC (Streptococcus pneumoniae [6]) greater than 256 µg/mL, a Ratio (Staphylococcus aureus [15]) greater than 512 and an MIC (Staphylococcus aureus [9]) greater than 256 µg/mL. For the same compound, the MIC (Streptococcus pyogenes [10]) was 256 µg/mL (≈ 342 µM) and the MIC (Staphylococcus aureus [12]) was no more than 0.25 µg/mL.
`CO[C@]1(C)C[C@@H](C)[C@H](O)[C@H](C)CN(C)C[C@H](COCc2cn(-c3ccccc3)nn2)OC(=O)[C@H](C)[C@@H](O[C@H]2C[C@@](C)(OC)[C@@H](O)[C@H](C)O2)[C@H](C)[C@H]1O[C@@H]1O[C@H](C)C[C@H](N(C)C)[C@H]1O` showed an MIC (Staphylococcus aureus [1]) greater than 256 µg/mL, an MBC (Staphylococcus aureus [13]) of 128 µg/mL (≈ 143 µM) and an MIC (Bacillus subtilis) of no more than 0.25 µg/mL. It also gave an MIC (Escherichia coli) of 64 µg/mL (≈ 71.7 µM), a viability at 24 h [14] of 60% and an MIC (Streptococcus pneumoniae [4]) of 128 µg/mL (≈ 143 µM). The MIC (Pseudomonas aeruginosa) was 16 µg/mL (≈ 17.9 µM), the MIC (Streptococcus pyogenes [5]) was 0.25 µg/mL (≈ 0.28 µM) and the MIC (Streptococcus pneumoniae [6]) was greater than 256 µg/mL. It also gave a Ratio (Staphylococcus aureus [15]) greater than 512, an MIC (Staphylococcus aureus [9]) greater than 256 µg/mL and an MIC (Streptococcus pyogenes [10]) of 128 µg/mL (≈ 143 µM). It also gave an MIC (Staphylococcus aureus [12]) of no more than 0.25 µg/mL.
